For 29 compounds, Virus rating and MIC50 results are on record in ChEMBL document CHEMBL1122431, “Carbocyclic analogues of 5-substituted uracil nucleosides: synthesis and antiviral activity” (1983).

Format in all cases: functional
The subject of experiment [1] is Human alphaherpesvirus 1. Briefly: Antiviral activity against herpes simplex virus(1) strain 377. An outline of the steps:
(§1)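 Inhibition of virus-induced cytopathogenic effect (CPE) in primary rabbit kidney cell cultures challenged with HSV-1 strain 377 or HSV-2 strain MS. HSV-2 testing followed the same procedure. Activity was scored as a virus rating (VR).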

For experiment [2], the system named is Human alphaherpesvirus 1. Briefly: Antiviral activity against herpes simplex virus(1) strain 377, expressed as virus rating. An outline of the steps: as §1
Experiment [3] has as its system Human alphaherpesvirus 1. In words: Minimum inhibitory concentration (MIC50) in Herpes simplex virus type-1 (HSV-1) using 377 strain. In short, it runs like this:
(§2)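 Inhibition of virus-induced CPE in primary rabbit kidney cell cultures infected with HSV-1 strain 377 or HSV-2 strain MS. Potency was taken as the minimum inhibitory concentration (MIC50), in μg/mL, alongside the virus rating.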

Experiment [4] concerns Human alphaherpesvirus 2. In words: Antiviral activity against herpes simplex virus(2) strain MS expressed as virus rating. An outline of the steps:
as §1

Experiment [5] has as its system Human alphaherpesvirus 2. In words: Minimum inhibitory concentration (MIC50) in Herpes simplex virus type-2 (HSV-2) using MS strain. In short, it runs like this: as §2
For experiment [6], the system named is Human alphaherpesvirus 1. Briefly: Minimum inhibitory concentration (MIC50) in Herpes simplex virus type-1 (HSV-1) using 377 strain. Experiment 2. An outline of the steps:
as §2

In experiment [7] the test system is Human alphaherpesvirus 1. In words: Antiviral activity against herpes simplex virus(1) strain 377, expressed as virus rating. Experiment 2. In short, it runs like this:
as §1

Experiment [8] concerns Human alphaherpesvirus 1. In words: Minimum inhibitory concentration (MIC50) in Herpes simplex virus type-1 (HSV-1) using 377 strain. Experiment 3. In short, it runs like this: as §2
In experiment [9] the test system is Human alphaherpesvirus 1. In words: Antiviral activity against herpes simplex virus(1) strain 377, expressed as virus rating. Experiment 3. In short, it runs like this:
as §1

The subject of experiment [10] is Human alphaherpesvirus 2. In words: Antiviral activity against herpes simplex virus(2) strain MS expressed as virus rating. An outline of the steps: as §1
Experiment [11] relates to Human alphaherpesvirus 1. Briefly: Minimum inhibitory concentration (MIC50) in Herpes simplex virus type-1 (HSV-1) using 377 strain. Experiment 1. An outline of the steps:
as §2

Experiment [12] has as its system Human alphaherpesvirus 1. Briefly: Antiviral activity against herpes simplex virus(1) strain 377, expressed as virus rating. Experiment 1. An outline of the steps: as §1
Experiment [13] concerns Human alphaherpesvirus 1. Briefly: Minimum inhibitory concentration (MIC50) in Herpes simplex virus type-1 (HSV-1) using 377 strain at 0.9 virus rating. Experiment 2. In short, it runs like this: as §2
In experiment [14] the test system is Human alphaherpesvirus 1. In words: Minimum inhibitory concentration (MIC50) in Herpes simplex virus type-1 (HSV-1) using 377 strain. Experiment 4. In short, it runs like this:
as §2

Experiment [15] has as its system Human alphaherpesvirus 2. Briefly: Minimum inhibitory concentration (MIC50) in Herpes simplex virus type-2 (HSV-2) using MS strain. Experiment 2. In short, it runs like this: as §2
For experiment [16], the system named is Human alphaherpesvirus 2. In words: Antiviral activity against herpes simplex virus(2) strain MS expressed as virus rating. Experiment 2. In short, it runs like this: as §1
The test system of experiment [17] is Human alphaherpesvirus 2. Briefly: Minimum inhibitory concentration (MIC50) in Herpes simplex virus type-2 (HSV-2) using MS strain. Experiment 1. In short, it runs like this: as §2
Experiment [18] has as its system Human alphaherpesvirus 2. In words: Antiviral activity against herpes simplex virus(2) strain MS expressed as virus rating. Experiment 1. An outline of the steps:
as §1

The test system of experiment [19] is Human alphaherpesvirus 1. In words: Antiviral activity against herpes simplex virus(1) strain 377, expressed as virus rating. Experiment 4. In short, it runs like this:
as §1

Experiment [20] has as its system Human alphaherpesvirus 1. In words: Minimum inhibitory concentration (MIC50) in Herpes simplex virus type-1 (HSV-1) using 377 strain. Experiment 2. An outline of the steps:
as §2

Experiment [21] concerns Human alphaherpesvirus 2. Briefly: Minimum inhibitory concentration (MIC50) in Herpes simplex virus type-2(HSV-2) using MS strain. An outline of the steps: as §2
Experiment [22] relates to Human alphaherpesvirus 1. Briefly: Minimum inhibitory concentration (MIC50) in Herpes simplex virus type-1(HSV-1) using 377 strain. An outline of the steps:
as §2

≈ marks a conversion by molar mass, not a printed value.

`O=c1[nH]c(=O)n(C2CC(CO)CC2O)cc1Br` (stereo not given): the Virus rating in the experiment on Human alphaherpesvirus 1 [1] is recorded as 0.
As for `CC(=O)OCC1CC(OC(C)=O)C(n2cc(Br)c(=O)[nH]c2=O)C1` (stereo not given), the Virus rating in the experiment with Human alphaherpesvirus 1 [2] was determined as 0.
Regarding `O=c1[nH]c(=O)n([C@H]2C[C@H](O)[C@@H](CO)O2)cc1I` [IDOXURIDINE], the MIC50 with Human alphaherpesvirus 1 [3] worked out at 0.3 µg/mL (≈ 0.847 µM); with Human alphaherpesvirus 2 [5], 1 µg/mL (≈ 2.82 µM). In addition, the Virus rating with Human alphaherpesvirus 2 [4] is 5; in the experiment with Human alphaherpesvirus 1 [2], 7.4.
Consider `CNc1cn(C2CC(O)C(CO)C2)c(=O)[nH]c1=O` (stereo not given), for which the MIC50 stood at 15 µg/mL (≈ 58.8 µM) in the experiment with Human alphaherpesvirus 1 [6], 25 µg/mL (≈ 97.9 µM) in the experiment with Human alphaherpesvirus 1 [8], 229 µg/mL (≈ 897 µM) in the experiment with Human alphaherpesvirus 2 [5] and 10 µg/mL (≈ 39.2 µM) in the experiment on Human alphaherpesvirus 1 [11]. Further, the Virus rating stood at 3.9 in the experiment with Human alphaherpesvirus 1 [7], 4.5 in the experiment on Human alphaherpesvirus 1 [9], 1.2 in the experiment with Human alphaherpesvirus 2 [10] and 4.2 in the experiment with Human alphaherpesvirus 1 [12].
For `Nc1ncnc2c1ncn2[C@@H]1O[C@H](CO)[C@@H](O)[C@@H]1O` [VIDARABINE], the MIC50 against Human alphaherpesvirus 1 [3] was found to be 9.8 µg/mL (≈ 36.7 µM); against Human alphaherpesvirus 2 [5], 20.1 µg/mL (≈ 75.2 µM). Moreover, the Virus rating with Human alphaherpesvirus 2 [4] is recorded as 2.3; in the experiment on Human alphaherpesvirus 1 [2] it was 2.7.
As for `O=c1[nH]c(=O)n(C2CC(CO)CC2O)cc1F` (stereo not given), the Virus rating in the experiment with Human alphaherpesvirus 1 [1] amounted to 0.
Regarding `CC(=O)OCC1CC(n2cc(Br)c(=O)[nH]c2=O)CC1OC(C)=O` (stereo not given), the values for the Virus rating with Human alphaherpesvirus 1 [7] and in the experiment with Human alphaherpesvirus 1 [12] were 0.9 and 1.3, respectively. The MIC50 with Human alphaherpesvirus 1 [13] amounted to 100 µg/mL (≈ 257 µM); against Human alphaherpesvirus 1 [11], 92 µg/mL (≈ 236 µM).
`Cc1cn(C2CC(CO)C(O)C2O)c(=O)[nH]c1=O` (stereo not given) had a Virus rating in the experiment with Human alphaherpesvirus 1 [1] of 0.
On the same count and under the same terms, the result for `CNc1cn(C2CC(CO)CC2O)c(=O)[nH]c1=O` (stereo not given) reads 0.
With `Nc1cn(C2CC(O)C(CO)C2)c(=O)[nH]c1=O` (stereo not given), the Virus rating in the experiment on Human alphaherpesvirus 1 [2] is given as 0.1.
`O=c1[nH]c(=O)n([C@@H]2C[C@H](CO)[C@@H](O)C2)cc1I`: the MIC50 in the experiment on Human alphaherpesvirus 1 [6] turned out to be 0.3 µg/mL (≈ 0.852 µM); against Human alphaherpesvirus 1 [14], 0.4 µg/mL (≈ 1.14 µM); in the experiment on Human alphaherpesvirus 2 [15], 20 µg/mL (≈ 56.8 µM); in the experiment with Human alphaherpesvirus 1 [8], 0.1 µg/mL (≈ 0.284 µM); against Human alphaherpesvirus 2 [17] it was 32 µg/mL (≈ 90.9 µM); in the experiment on Human alphaherpesvirus 1 [11], 0.4 µg/mL (≈ 1.14 µM). Moreover, the Virus rating with Human alphaherpesvirus 1 [7] was 7.1; with Human alphaherpesvirus 2 [16] it was 3.4; in the experiment with Human alphaherpesvirus 1 [9], 7.9; in the experiment with Human alphaherpesvirus 2 [18], 2.9; with Human alphaherpesvirus 1 [19], 7.4; with Human alphaherpesvirus 1 [12], 6.5.
Take `O=c1[nH]c(=O)n([C@H]2C[C@H](O)[C@@H](CO)O2)cc1F` [FLOXURIDINE]: the Virus rating in the experiment on Human alphaherpesvirus 1 [1] and in the experiment on Human alphaherpesvirus 2 [4] was 0 throughout.
As to `O=c1[nH]c(=O)n(C2CC(CO)C(O)C2O)cc1CO` (stereo not given), the results for the Virus rating in the experiment with Human alphaherpesvirus 2 [4] and in the experiment on Human alphaherpesvirus 1 [2] were 0 and 0.3, respectively.
On to `CNc1cn(C2CC(CO)C(O)C2O)c(=O)[nH]c1=O` (stereo not given), for which the Virus rating in the experiment with Human alphaherpesvirus 1 [1] was 0.
The same measure, in the same setting: to `O=c1[nH]c(=O)n(C2CC(CO)C(O)C2O)cc1I` (stereo not given) belongs 0; to `Cc1cn(C2CC(CO)CC2O)c(=O)[nH]c1=O` (stereo not given), 0.4; to `O=c1[nH]c(=O)n(C2CC(CO)CC2O)cc1I` (stereo not given), 0.
On to `CC(=O)OCC1CC(n2cc(I)c(=O)[nH]c2=O)CC1OC(C)=O` (stereo not given), for which the Virus rating with Human alphaherpesvirus 1 [7] amounted to 1.6; in the experiment with Human alphaherpesvirus 1 [12] it was 2.4. The MIC50 in the experiment on Human alphaherpesvirus 1 [20] was 25 µg/mL (≈ 57.3 µM); in the experiment with Human alphaherpesvirus 1 [11], 10 µg/mL (≈ 22.9 µM).
In the experiment on Human alphaherpesvirus 1 [1], `Nc1cn(C2CC(CO)CC2O)c(=O)[nH]c1=O` (stereo not given) displayed a Virus rating of 0.
Same read-out and setting: to `O=c1ccn(C2CC(CO)CC2O)c(=O)[nH]1` (stereo not given) belongs 0; to `Nc1cn(C2CC(CO)C(O)C2O)c(=O)[nH]c1=O` (stereo not given), 0; to `CN(C)c1cn(C2CC(O)C(CO)C2)c(=O)[nH]c1=O` (stereo not given), 0.
`Cc1cn([C@@H]2C[C@H](CO)[C@@H](O)C2)c(=O)[nH]c1=O`: the Virus rating in the experiment on Human alphaherpesvirus 1 [1] is 5.4; with Human alphaherpesvirus 2 [4], 3.2. The values for the MIC50 in the experiment on Human alphaherpesvirus 1 [3] and against Human alphaherpesvirus 2 [5] were 0.8 µg/mL (≈ 3.33 µM) and 7 µg/mL (≈ 29.1 µM), respectively.
The compound `O=c1ccn(C2CC(CO)C(O)C2O)c(=O)[nH]1` (stereo not given) displayed a Virus rating in the experiment on Human alphaherpesvirus 1 [1] of 0.
`O=c1[nH]c(=O)n(C2CC(O)C(CO)C2)cc1Br` (stereo not given): the figures for the Virus rating with Human alphaherpesvirus 1 [1] and with Human alphaherpesvirus 2 [4] were 6.2 and 1.5, respectively. For the same compound, the figures for the MIC50 against Human alphaherpesvirus 2 [21] and against Human alphaherpesvirus 1 [22] were 32 µg/mL (≈ 105 µM) and 0.3 µg/mL (≈ 0.983 µM), respectively.
In turn, `O=c1[nH]c(=O)n(C2CC(CO)C(O)C2O)cc1Br` (stereo not given) showed a Virus rating in the experiment with Human alphaherpesvirus 1 [1] of 0.
`O=c1[nH]c(=O)n(C2CC(CO)C(O)C2O)cc1F` (stereo not given) registered a Virus rating in the experiment on Human alphaherpesvirus 1 [1] of 0.
Compound `O=c1ccn(C2CC(O)C(CO)C2)c(=O)[nH]1` (stereo not given) registered a Virus rating in the experiment on Human alphaherpesvirus 1 [2] of 0.
With `CCCCNc1cn(C2CC(O)C(CO)C2)c(=O)[nH]c1=O` (stereo not given), the Virus rating is 2 in the experiment on Human alphaherpesvirus 1 [1] and 0.7 in the experiment with Human alphaherpesvirus 2 [10]. For the same compound, the MIC50 against Human alphaherpesvirus 1 [3] stood at 290 µg/mL (≈ 975 µM); with Human alphaherpesvirus 2 [5] it was 1000 µg/mL (≈ 3360 µM).
